The values below come from ChEMBL document CHEMBL3112393, “Structure-based design, synthesis and biological evaluation of diphenylmethylamine derivatives as novel Akt1 inhibitors” (Eur J Med Chem, 2014).

Calls of active or inactive are those of the source. No cut-off for these calls is given here.

In assay [1] the test system is HCT-116. Description: Antiproliferative activity against human HCT116 cells after 72 hrs by MTT assay. Particulars: HCT-116, 72 h. In kind it is functional, cell-based. The essentials:
(§1)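 MTT assay: cells seeded at 4000 per well, attached overnight, exposed to compound over 1.0–100.0 range for 72 h. MTT then added, 4 h more at 37 °C. Formazan dissolved in DMSO, absorbance at 570 nm. Triplicate wells in three independent experiments. IC50 from dose-effect analysis.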

Assay [2] concerns the target T1, RAC-alpha serine/threonine-protein kinase (Homo sapiens, UniProt P31749). Description: Inhibition of Akt1 (unknown origin) using ATP/eNOS as substrate preincubated for 5 mins followed by substrate addition measured after 30 mins by fluorescence polarization assay.
Assay [3] deals with OVCAR-8. The assay is described as follows: Antiproliferative activity against human OVCAR8 cells after 72 hrs by MTT assay. As to conditions: OVCAR-8, 72 h. In kind it is functional, cell-based. The essentials: as §1
Assay [4] deals with HL-60. The assay is described as follows: Antiproliferative activity against human HL60 cells after 72 hrs by MTT assay. The assay is classed as functional, cell-based. As to conditions: HL-60, 72 h. An outline of the steps:
as §1

Assay [5] deals with T1, RAC-alpha serine/threonine-protein kinase. Description: Inhibition of Akt1 (unknown origin) using ATP/eNOS as substrate at 10 uM preincubated for 5 mins followed by substrate addition measured after 30 mins by fluorescence polarization assay. An outline of the steps:
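Competitive fluorescence polarization kinase assay. 4 ng Akt1 in 2.5× kinase buffer (62.5 mM Tris-HCl pH 7.5, 25 mM MgCl₂, 12.5 mM β-glycerophosphate, 0.25 mM Na₃VO₄, 5 mM DTT) preincubated with DMSO vehicle or compound for 5 min at room temperature. ATP/eNOS substrate cocktail then added. Reaction stopped with 50 mM EDTA (pH 8.0), activity read per kit instructions. Single-point inhibition measured at 10.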

The subject of assay [6] is OVCAR-8. The assay is described as follows: Induction of apoptosis in human OVCAR8 cells assessed as accumulation at sub-G1 phase at 20 uM after 48 hrs by annexin V-FITC/propidium iodide staining-based FACS flow cytometric analysis (reference value: 1.2%). In kind it is functional. The essentials:
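OVCAR-8 cells (5 × 10⁴ cells/ml, 5 ml) grown in 25 cm² flasks, treated with vehicle or compound for 48 h. Cells harvested, washed twice with ice-cold PBS, stained with annexin V-FITC/propidium iodide, analysed by flow cytometry.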

For assay [7], the target named is T1, RAC-alpha serine/threonine-protein kinase. Description: Inhibition of Akt1 in human OVCAR8 cells assessed as effect on total GSK3beta level at 1 uM by Western blotting analysis. In kind it is cell-based. As to conditions: OVCAR-8. The essentials:
(§2)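 OVCAR-8 cells treated, washed with ice-cold PBS, lysed in buffer with NaF, β-glycerophosphate and PMSF. Lysate cleared at 13,000 rpm for 30 min at 4 °C, protein measured by Bradford. 40–80 of lysate protein run on SDS-PAGE and transferred to nitrocellulose. Blots probed with primary antibodies, then HRP secondaries, detected by ECL.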

Assay [8] has as its target T2, Serine/threonine-protein kinase B-raf (Homo sapiens, UniProt P15056). The assay is described as follows: Inhibition of BRAF1 (unknown origin).
Assay [9] deals with T1, RAC-alpha serine/threonine-protein kinase. The assay is described as follows: Inhibition of Akt1-mediated phosphorylation at Ser473 in human OVCAR8 cells at 1 uM by Western blotting analysis. In kind it is cell-based. Particulars: OVCAR-8. The essentials:
as §2

Assay [10] has as its target T3, Inhibitor of nuclear factor kappa-B kinase subunit beta (Homo sapiens) (UniProt O14920).
T3 sequence (whole entry): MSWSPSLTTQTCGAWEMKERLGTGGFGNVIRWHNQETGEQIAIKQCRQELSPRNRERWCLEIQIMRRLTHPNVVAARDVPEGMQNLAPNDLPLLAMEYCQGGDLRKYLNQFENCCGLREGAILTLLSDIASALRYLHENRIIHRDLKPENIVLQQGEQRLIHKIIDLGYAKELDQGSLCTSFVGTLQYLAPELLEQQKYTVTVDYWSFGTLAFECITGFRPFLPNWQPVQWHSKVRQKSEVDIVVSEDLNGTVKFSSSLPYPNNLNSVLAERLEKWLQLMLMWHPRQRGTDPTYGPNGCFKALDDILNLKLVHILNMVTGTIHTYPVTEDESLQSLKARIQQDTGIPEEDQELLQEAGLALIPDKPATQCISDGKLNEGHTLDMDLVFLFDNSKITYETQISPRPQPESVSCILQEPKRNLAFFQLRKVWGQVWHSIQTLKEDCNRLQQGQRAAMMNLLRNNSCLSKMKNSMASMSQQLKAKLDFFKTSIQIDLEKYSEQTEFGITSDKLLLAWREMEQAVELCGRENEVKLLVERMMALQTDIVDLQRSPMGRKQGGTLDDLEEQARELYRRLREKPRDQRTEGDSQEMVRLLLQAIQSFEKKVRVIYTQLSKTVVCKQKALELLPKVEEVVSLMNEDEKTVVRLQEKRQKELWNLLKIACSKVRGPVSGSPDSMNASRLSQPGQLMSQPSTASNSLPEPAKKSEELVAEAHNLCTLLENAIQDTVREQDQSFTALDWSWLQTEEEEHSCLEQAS
The assay is described as follows: Inhibition of IKKbeta (unknown origin) at 0.8 ug/ml.

For assay [11], the target named is Tyrosine-protein kinase SYK (Homo sapiens) (UniProt P43405). Description: Inhibition of SYK (unknown origin) at 0.8 ug/ml.
The target in assay [12] is T1, RAC-alpha serine/threonine-protein kinase. Description: Inhibition of Akt1 in human OVCAR8 cells assessed as GSK3beta phosphorylation at 1 uM by Western blotting analysis. The assay is classed as cell-based. Particulars: OVCAR-8. An outline of the steps:
as §2

Assay [13] is filed under the species Homo sapiens. The assay is described as follows: Inhibition of Drak (unknown origin) at 0.8 ug/ml.
The target of assay [14] is Tyrosine-protein kinase JAK2 (Homo sapiens) (UniProt O60674). The assay is described as follows: Inhibition of JAK2 (unknown origin) at 0.8 ug/ml.
Assay [15] has as its target Glycogen synthase kinase-3 beta (Homo sapiens) (UniProt P49841). The assay is described as follows: Inhibition of GSK3beta (unknown origin) at 0.8 ug/ml.
The target of assay [16] is T4, Aurora kinase A (Homo sapiens) (UniProt O14965).
T4 sequence (whole entry): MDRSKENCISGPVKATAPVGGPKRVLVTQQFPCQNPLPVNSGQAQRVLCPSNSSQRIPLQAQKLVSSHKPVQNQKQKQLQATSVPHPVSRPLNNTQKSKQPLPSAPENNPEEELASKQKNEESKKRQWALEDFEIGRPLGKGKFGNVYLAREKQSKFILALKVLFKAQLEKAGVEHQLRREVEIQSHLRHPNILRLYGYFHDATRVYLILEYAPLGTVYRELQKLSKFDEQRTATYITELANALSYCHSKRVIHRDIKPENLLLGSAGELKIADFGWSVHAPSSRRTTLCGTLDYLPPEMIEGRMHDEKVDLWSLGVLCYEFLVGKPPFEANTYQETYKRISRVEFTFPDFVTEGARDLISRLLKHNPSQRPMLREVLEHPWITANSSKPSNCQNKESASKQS
Description: Inhibition of Aurora A (unknown origin) at 0.8 ug/ml.

Assay [17] is described as follows: Inhibition of Drak (unknown origin). Details: species or system Homo sapiens.
Assay [18] concerns the target T2, Serine/threonine-protein kinase B-raf.

T1 sequence (P31749 whole entry): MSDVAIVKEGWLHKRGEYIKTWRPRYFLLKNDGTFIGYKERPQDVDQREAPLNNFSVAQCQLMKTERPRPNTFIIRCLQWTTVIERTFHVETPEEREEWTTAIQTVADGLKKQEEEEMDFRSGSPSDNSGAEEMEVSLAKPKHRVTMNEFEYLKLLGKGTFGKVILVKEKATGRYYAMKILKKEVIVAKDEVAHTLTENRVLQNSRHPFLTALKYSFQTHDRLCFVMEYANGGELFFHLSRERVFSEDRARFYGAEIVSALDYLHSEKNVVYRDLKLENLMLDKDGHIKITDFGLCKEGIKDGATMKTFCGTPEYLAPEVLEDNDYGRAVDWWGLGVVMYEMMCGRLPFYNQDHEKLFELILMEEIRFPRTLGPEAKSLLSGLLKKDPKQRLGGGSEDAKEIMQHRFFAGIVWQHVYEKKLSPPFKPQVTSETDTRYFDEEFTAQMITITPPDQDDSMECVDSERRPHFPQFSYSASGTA
T2 sequence (P15056 whole entry): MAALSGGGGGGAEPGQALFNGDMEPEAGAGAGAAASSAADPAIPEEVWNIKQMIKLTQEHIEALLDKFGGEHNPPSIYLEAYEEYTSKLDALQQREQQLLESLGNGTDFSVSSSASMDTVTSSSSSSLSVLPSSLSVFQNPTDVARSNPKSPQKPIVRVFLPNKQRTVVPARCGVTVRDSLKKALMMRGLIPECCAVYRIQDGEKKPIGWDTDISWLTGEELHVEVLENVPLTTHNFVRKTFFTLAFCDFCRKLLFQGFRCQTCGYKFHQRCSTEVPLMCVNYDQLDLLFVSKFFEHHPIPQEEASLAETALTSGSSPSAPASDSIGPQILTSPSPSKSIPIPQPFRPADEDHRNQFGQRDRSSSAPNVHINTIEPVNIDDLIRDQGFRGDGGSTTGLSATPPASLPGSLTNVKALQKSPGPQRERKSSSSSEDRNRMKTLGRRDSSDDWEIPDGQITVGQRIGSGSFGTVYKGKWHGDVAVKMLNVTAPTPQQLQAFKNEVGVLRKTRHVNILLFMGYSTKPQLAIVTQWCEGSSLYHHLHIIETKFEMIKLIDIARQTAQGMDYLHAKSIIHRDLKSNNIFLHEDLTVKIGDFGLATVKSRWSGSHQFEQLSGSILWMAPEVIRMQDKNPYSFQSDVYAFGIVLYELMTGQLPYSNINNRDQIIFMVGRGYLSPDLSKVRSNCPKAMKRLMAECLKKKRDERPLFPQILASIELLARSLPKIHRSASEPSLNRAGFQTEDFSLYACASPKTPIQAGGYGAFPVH
Glycogen synthase kinase-3 beta (Homo sapiens), sequence (P49841 whole entry, looked up): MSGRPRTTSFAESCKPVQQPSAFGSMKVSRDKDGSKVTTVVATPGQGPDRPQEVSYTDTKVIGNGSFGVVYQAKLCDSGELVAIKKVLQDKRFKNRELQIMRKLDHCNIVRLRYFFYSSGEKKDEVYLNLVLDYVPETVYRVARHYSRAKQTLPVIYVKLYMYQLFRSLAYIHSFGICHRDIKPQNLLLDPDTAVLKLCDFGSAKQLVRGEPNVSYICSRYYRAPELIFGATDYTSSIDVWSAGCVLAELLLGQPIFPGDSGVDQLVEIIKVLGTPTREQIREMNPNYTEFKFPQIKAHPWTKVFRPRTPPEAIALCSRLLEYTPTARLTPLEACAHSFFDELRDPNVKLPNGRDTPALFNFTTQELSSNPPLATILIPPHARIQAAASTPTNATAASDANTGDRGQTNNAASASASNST
Tyrosine-protein kinase JAK2 (Homo sapiens), sequence (O60674 whole entry): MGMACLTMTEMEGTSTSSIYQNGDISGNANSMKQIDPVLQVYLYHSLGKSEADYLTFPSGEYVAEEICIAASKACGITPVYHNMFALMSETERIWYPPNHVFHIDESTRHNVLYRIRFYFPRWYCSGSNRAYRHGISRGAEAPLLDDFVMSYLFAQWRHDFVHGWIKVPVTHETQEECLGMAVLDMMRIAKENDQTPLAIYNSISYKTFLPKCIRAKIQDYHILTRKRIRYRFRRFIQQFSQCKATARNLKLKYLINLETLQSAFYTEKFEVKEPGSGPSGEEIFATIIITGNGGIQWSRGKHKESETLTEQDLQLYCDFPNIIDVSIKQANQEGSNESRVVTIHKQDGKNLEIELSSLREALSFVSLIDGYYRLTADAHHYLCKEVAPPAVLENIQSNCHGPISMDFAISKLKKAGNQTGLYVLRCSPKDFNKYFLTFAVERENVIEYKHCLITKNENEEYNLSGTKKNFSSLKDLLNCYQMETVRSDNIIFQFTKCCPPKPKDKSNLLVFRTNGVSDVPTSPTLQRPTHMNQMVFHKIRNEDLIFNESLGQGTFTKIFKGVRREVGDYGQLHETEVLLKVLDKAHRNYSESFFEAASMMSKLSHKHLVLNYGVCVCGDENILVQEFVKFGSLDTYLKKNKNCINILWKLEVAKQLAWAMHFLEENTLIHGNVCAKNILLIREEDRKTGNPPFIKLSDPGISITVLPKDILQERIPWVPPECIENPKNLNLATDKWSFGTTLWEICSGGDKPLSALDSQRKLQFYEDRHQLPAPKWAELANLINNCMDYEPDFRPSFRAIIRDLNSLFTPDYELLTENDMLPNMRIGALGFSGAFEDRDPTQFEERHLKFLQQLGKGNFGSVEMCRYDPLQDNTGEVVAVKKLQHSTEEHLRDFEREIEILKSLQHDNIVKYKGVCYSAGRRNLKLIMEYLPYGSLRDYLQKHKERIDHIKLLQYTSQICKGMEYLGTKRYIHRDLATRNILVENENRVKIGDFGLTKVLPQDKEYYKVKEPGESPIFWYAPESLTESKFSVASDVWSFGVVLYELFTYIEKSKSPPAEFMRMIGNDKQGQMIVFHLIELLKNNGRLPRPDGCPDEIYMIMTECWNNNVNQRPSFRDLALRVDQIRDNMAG

Turning to `NCCNC(c1ccc(Cl)cc1)c1ccc(-c2cn[nH]c2)cc1` (stereo unspecified), the IC50 in [1] turned out to be 10.7 µM; in assay [2], 0.82 µM; in [3], 11.1 µM.
Regarding `Clc1ccc(C(NC2CCCCC2)c2ccc(-c3ccncc3)cc2)cc1` (stereo unspecified), the IC50 amounted to 12.4 µM in [1], 1.26 µM in [2], 3.2 µM in assay [4] and 15.6 µM in assay [3].
As for `CC(C)CNC(c1ccc(Cl)cc1)c1ccc(-c2cccnc2)cc1` (stereo unspecified), the inhibition in assay [5] came out at 10%.
For `Clc1ccc(C(NCc2ccccc2)c2ccc(-c3cn[nH]c3)cc2)cc1` (stereo unspecified), the IC50 came out at 8.3 µM in assay [1], 1.32 µM in assay [2], 5.3 µM in [4] and 11.9 µM in assay [3].
The like results for `CC(C)NC(c1ccc(Cl)cc1)c1ccc(-c2ccncc2)cc1` (stereo unspecified) were, in that order, 17.3 µM, 0.22 µM, 13.9 µM and 22.8 µM.
In the case of `CC(C)CNC(c1ccc(Cl)cc1)c1ccc(-c2ccncc2)cc1` (stereo unspecified), the IC50 in [1] was determined as 15.5 µM; in assay [2], 1.43 µM; in [4], 3.3 µM; in assay [3], 16.3 µM.
In the case of `Clc1ccc(C(NC2CC2)c2ccc(-c3cn[nH]c3)cc2)cc1` (stereo unspecified), the IC50 in assay [1] came out at 15.6 µM; in assay [2], 0.48 µM; in assay [4], 7.8 µM; in assay [3], 7.9 µM.
For the compound `OCCNC(c1ccc(Cl)cc1)c1ccc(-c2cn[nH]c2)cc1` (stereo unspecified), the IC50 amounted to 27.6 µM in assay [1], 0.65 µM in assay [2] and 34.7 µM in assay [3].
As for `Clc1ccc(C(NCc2ccccc2)c2ccc(-c3ncnc4[nH]cnc34)cc2)cc1` (stereo unspecified), the IC50 in assay [1] was 16.2 µM; in assay [2] it was 0.74 µM; in assay [4], 12.1 µM; in assay [3], 12.5 µM.
For the compound `CC(C)(C)NC(c1ccc(Cl)cc1)c1ccc(-c2cn[nH]c2)cc1` (stereo unspecified), in [6], the Activity came out at 66.8%. Moreover, the inhibition result in assay [7] was “inactive”. The IC50 in assay [8] turned out to be 0.88 µM; in [1], 8.9 µM; in [2], 0.038 µM; in assay [4], 5.3 µM; in assay [3], 8.1 µM. Besides, the inhibition result in assay [9] and in assay [12] was “Active” each time. Also, the inhibition in assay [10] was determined as 1.8%; in assay [11] it was 0.98%; in assay [13], 12%; in assay [14], 19.5%; in assay [15], 7.2%; in assay [16], 28.3%.
`Clc1ccc(C(Nc2ccccc2)c2ccc(-c3ccncc3)cc2)cc1` (stereo unspecified) showed an inhibition in [5] of 26%.
For `Clc1ccc(C(NC2CCCCC2)c2ccc(-c3cccnc3)cc2)cc1` (stereo unspecified), in assay [5], the inhibition is 20%.
On to `CC(C)CNC(c1ccc(Cl)cc1)c1ccc(-c2cn[nH]c2)cc1` (stereo unspecified), for which the IC50 in assay [1] came out at 14.1 µM; in [2] it was 0.9 µM; in assay [4], 5.4 µM; in assay [3] it was 8.1 µM.
With `O=S(=O)(NCCNC/C=C/c1ccc(Br)cc1)c1cccc2cnccc12`, the IC50 amounted to 15.7 µM in assay [1], 11.4 µM in [4] and 10.5 µM in assay [3].
`Clc1ccc(C(Nc2ccccc2)c2ccc(-c3cn[nH]c3)cc2)cc1` (stereo unspecified): the inhibition in assay [5] was 29%.
As for `CN[C@@H]1C[C@H]2O[C@@](C)([C@@H]1OC)n1c3ccccc3c3c4c(c5c6ccccc6n2c5c31)C(=O)NC4` [STAUROSPORINE], the results for the IC50 in [17] and in [18] were 0.026 µM and 0.015 µM, respectively.
With `CC(C)(C)NC(c1ccc(Cl)cc1)c1ccc(-c2cccnc2)cc1` (stereo unspecified), the inhibition in assay [5] stood at 19%.
Regarding `Clc1ccc(C(NC2CCCCC2)c2ccc(-c3cn[nH]c3)cc2)cc1` (stereo unspecified), the IC50 in assay [1] amounted to 26.8 µM; in assay [2], 1.1 µM; in assay [4], 2.1 µM; in assay [3] it was 5.5 µM.
For `Clc1ccc(C(NC2CC2)c2ccc(-c3ncnc4[nH]cnc34)cc2)cc1` (stereo unspecified), in that order: 13.4 µM, 0.47 µM, 11.9 µM and 30.6 µM.
For `Clc1ccc(C(NC2CCCCC2)c2ccc(-c3ncnc4[nH]cnc34)cc2)cc1` (stereo unspecified), in that order: 14.4 µM, 0.64 µM, 11 µM and 8.6 µM.
`CC(C)CNC(c1ccc(Cl)cc1)c1ccc(-c2ncnc3nc[nH]c23)cc1` (stereo unspecified): the IC50 is 7.7 µM in assay [1], 0.74 µM in assay [2], 5.3 µM in assay [4] and 9.9 µM in [3].
As to `CC(C)NC(c1ccc(Cl)cc1)c1ccc(-c2cn[nH]c2)cc1` (stereo unspecified), the IC50 in assay [1] turned out to be 11.6 µM; in assay [2], 0.37 µM; in assay [4] it was 10.7 µM; in [3] it was 12.2 µM.
For `Clc1ccc(C(NCc2ccccc2)c2ccc(-c3ccncc3)cc2)cc1` (stereo unspecified), in that order: 16.3 µM, 1.25 µM, 12.5 µM and 18.5 µM.
The like results for `CC(C)NC(c1ccc(Cl)cc1)c1ccc(-c2ncnc3nc[nH]c23)cc1` (stereo unspecified) were, in that order, 8.5 µM, 0.16 µM, 13.2 µM and 17 µM.
The like results for `CC(C)(C)NC(c1ccc(Cl)cc1)c1ccc(-c2ccncc2)cc1` (stereo unspecified) were, in that order, 14.4 µM, 0.17 µM, 3.9 µM and 16.1 µM.
